In ChEMBL document CHEMBL1275442, “Pharmacokinetics and tissue distribution of anidulafungin in rats” (Antimicrob Agents Chemother, 2008) one finds Drug uptake and AUC data, which are given here for one molecule.

One series has as its system Liver. Description: Drug level in Long Evans rat liver assessed as high disposition of radioactivity per gram of tissue at 5 mg/kg, iv administered as single bolus dose measured 0.5 hrs postdose by autoradiography. Conditions: in vivo. Format: ADME, organism-based. Further details: dose 5 mg/kg, route intravenous. Summed up: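 Male pigmented Long Evans (HsdBlu:LE) rats, 7.5 weeks old, 202 to 217 g, single iv [¹⁴C]anidulafungin; one rat per sampling time. Euthanized by isoflurane and cardiac-puncture exsanguination. Sagittal whole-body sections quantified by phosphorimaging autoradiography, single samples corrected for section thickness across multiple sections per tissue. Concentrations (μg eq/g drug-derived radioactivity) interpolated from least-squares standard curves per scan.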

A further series concerns Muscle tissue. Put plainly: AUC (0 to 24 hrs) in F344 rat muscle at 5 mg/kg, iv administered as single bolus dose. Format: ADME, organism-based. Further details: time < 24 hr, dose 5 mg/kg, route intravenous. Conditions: in vivo. Summed up:
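Male F344 rats, 10–11 weeks, 223.6–243.8 g, given one IV dose of [¹⁴C]anidulafungin, 5 mg/kg, over about 5 min. Tissues and blood sampled at 0.083–72 h (n = 3 rats per time). Parent drug measured by HPLC; LLOQ/ULOQ were 20/5,120 ng/ml for plasma and 220/56,320 ng/g for tissue. Noncompartmental parameters taken from the composite mean profile.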

Structures are written as SMILES.

As for `CCCCCOc1ccc(-c2ccc(-c3ccc([14C](=O)N[C@H]4C[C@@H](O)[C@@H](O)NC(=O)[C@@H]5[C@@H](O)[C@@H](C)CN5C(=O)[C@H]([C@@H](C)O)NC(=O)[C@H]([C@H](O)[C@@H](O)c5ccc(O)cc5)NC(=O)[C@@H]5C[C@@H](O)CN5C(=O)[C@H]([C@@H](C)O)NC4=O)cc3)cc2)cc1` [14C-ANIDULAFUNGIN], the Drug uptake with Liver is reported as 11.79 ugequiv. This molecule also displayed an AUC with Muscle tissue of 54.33 µg·h/g.
